# Experiments:
# [1] = target: T1, Tyrosine-protein phosphatase non-receptor type 1 (Homo sapiens, UniProt P18031); assay: Inhibition of PTP1B
# T1 sequence (P18031 whole entry): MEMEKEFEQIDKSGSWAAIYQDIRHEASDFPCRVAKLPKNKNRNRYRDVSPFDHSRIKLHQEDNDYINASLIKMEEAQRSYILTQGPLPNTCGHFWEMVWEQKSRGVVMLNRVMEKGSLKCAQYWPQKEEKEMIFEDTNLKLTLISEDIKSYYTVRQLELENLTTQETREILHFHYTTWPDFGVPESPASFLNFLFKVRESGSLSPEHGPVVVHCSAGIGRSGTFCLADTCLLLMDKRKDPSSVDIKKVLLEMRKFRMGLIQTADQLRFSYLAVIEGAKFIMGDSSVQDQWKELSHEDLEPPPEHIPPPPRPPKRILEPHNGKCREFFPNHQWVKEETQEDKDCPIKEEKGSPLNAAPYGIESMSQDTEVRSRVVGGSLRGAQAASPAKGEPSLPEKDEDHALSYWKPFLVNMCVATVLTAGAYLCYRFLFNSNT
# How it was run: (§1)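 Enzymes expressed in E. coli and purified: native PTP1B at 2.1 µg/mL, SHP-1 catalytic domain at 5 µg/mL. Buffer 100 mM Hepes, 5 mM EDTA, pH 7.0, 37 °C. Enzyme preincubated 10 min with inhibitor in DMSO, then 2 mM pNPP (final) added. Reaction 3 min, quenched with NaOH, p-nitrophenol read at 405 nm. IC50 taken over a range of inhibitor concentrations.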
# [2] = test system: Mus musculus; assay: Effect on nonesterified fatty acid level in HFD-fed C57BL/6J Jms Slc DIO mouse plasma at 5 g/kg of diet after 28 days; format: functional
# How it was run: (§2)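 DIO mice (HFD 8 weeks, then drug in powdered HFD at 5 g/kg diet for 4 weeks) fasted 8 h at the end. Secobarbital 40 mg/kg ip, cardiac-puncture blood into EDTA, plasma spun at 5000g, 10 min, 4 °C and frozen. Enzymatic colour kits, 37 °C. Glucose: 5 min, A505. TG and cholesterol: 5 min, A600. NEFA: 20 min, A550. Means ± SEM, n = 8–9.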
# [3] = test system: Mus musculus; assay: Effect on total cholesterol in HFD-fed C57BL/6J Jms Slc DIO mouse plasma at 5 g/kg of diet after 28 days; format: functional; how it was run: as §2
# [4] = test system: Mus musculus; assay: Effect on triglyceride level in HFD-fed C57BL/6J Jms Slc DIO mouse plasma at 5 g/kg of diet after 28 days; format: functional; how it was run: as §2
# [5] = test system: Mus musculus; assay: Effect on liver weight in HFD-fed C57BL/6J Jms Slc DIO mouse at 5 g/kg of diet after 28 days; format: functional
# How it was run: (§3)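 Male C57BL/6J Jms Slc mice (4 weeks old, 17–19 g), acclimatized 1 week on LFD, then HFD for 8 weeks to induce obesity. Next 4 weeks on powdered HFD with compound kneaded in at 5 g/kg diet (0.5% w/w), dissolved with 2 equiv NaOH in water. Vehicle diet was kneaded with the same volume of water. n = 9/group, LFD lean control n = 8. Body weight recorded every other day. Means ± SEM.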
# [6] = test system: Mus musculus; assay: Effect on glucose level in HFD-fed C57BL/6J Jms Slc DIO mouse plasma at 5 g/kg of diet after 28 days; format: functional; how it was run: as §2
# [7] = target: T2, Tyrosine-protein phosphatase non-receptor type 2 (Homo sapiens, UniProt P17706); assay: Inhibition of TC-PTP
# T2 sequence (P17706 whole entry): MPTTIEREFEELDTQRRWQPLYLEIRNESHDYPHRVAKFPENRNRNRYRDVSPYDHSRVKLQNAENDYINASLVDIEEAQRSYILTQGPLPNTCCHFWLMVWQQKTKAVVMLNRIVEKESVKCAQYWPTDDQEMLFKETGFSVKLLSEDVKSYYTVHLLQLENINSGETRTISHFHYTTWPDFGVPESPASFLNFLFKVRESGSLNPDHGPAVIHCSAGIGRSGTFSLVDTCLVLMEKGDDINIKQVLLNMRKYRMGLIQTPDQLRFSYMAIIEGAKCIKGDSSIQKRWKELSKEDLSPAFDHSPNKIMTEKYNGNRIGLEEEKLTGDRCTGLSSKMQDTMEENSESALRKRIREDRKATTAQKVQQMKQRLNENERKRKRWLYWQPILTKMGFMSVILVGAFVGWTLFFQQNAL
# How it was run: (§4)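 Commercial LAR-D1 (membrane-proximal catalytic domain) and TC-PTP, each at 33 U/mL. Run at 37 °C in 100 mM Hepes, 5 mM EDTA, pH 7.0. Inhibitor in DMSO preincubated 10 min before 2 mM pNPP (final) added. After 3 min, quenched with NaOH and A405 read. IC50 from a range of inhibitor concentrations.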
# [8] = test system: Mus musculus; assay: Effect on adipose retroperitoneal tissue weight in HFD-fed C57BL/6J Jms Slc DIO mouse at 5 g/kg of diet after 28 days; format: functional; how it was run: as §3
# [9] = target: Tyrosine-protein phosphatase non-receptor type 6 (Homo sapiens, UniProt P29350); assay: Inhibition of SHP-1 catalytic domain; how it was run: as §1
# Tyrosine-protein phosphatase non-receptor type 6, sequence (P29350 whole entry, the tested form may be a part): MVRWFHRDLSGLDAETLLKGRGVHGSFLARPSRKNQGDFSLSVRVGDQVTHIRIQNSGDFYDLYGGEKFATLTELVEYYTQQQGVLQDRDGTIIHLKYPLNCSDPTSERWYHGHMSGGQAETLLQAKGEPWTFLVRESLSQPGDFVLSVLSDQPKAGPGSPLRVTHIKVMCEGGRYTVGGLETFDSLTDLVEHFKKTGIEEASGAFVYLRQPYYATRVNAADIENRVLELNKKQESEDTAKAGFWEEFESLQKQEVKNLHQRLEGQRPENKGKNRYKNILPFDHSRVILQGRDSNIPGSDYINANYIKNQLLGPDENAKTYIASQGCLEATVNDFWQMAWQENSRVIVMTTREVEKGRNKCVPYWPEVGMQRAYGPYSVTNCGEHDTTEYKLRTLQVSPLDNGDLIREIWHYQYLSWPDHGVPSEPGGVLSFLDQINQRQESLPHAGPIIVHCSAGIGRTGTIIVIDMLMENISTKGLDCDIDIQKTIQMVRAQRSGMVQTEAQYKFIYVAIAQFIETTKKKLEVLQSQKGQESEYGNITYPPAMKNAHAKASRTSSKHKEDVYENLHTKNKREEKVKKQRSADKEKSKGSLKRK
# [10] = target: T3, Tyrosine-protein phosphatase 1 (Saccharomyces cerevisiae S288c, UniProt P25044); assay: Inhibition of yeast PTP1
# T3 sequence (P25044 whole entry): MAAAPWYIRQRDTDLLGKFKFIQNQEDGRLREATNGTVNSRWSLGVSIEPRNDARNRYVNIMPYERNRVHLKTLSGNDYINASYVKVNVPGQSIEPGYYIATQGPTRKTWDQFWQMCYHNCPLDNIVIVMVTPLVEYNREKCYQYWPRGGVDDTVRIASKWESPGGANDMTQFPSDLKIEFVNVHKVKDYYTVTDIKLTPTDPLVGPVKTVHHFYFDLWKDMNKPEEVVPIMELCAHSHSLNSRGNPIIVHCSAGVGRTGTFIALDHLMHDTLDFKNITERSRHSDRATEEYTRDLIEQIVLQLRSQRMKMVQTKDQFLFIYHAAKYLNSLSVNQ
# How it was run: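 Yeast PTPase YPTP1 at 30 ng/mL. pNPP hydrolysis at 37 °C, pH 7.0 Hepes/EDTA buffer, 10 min inhibitor preincubation, 2 mM pNPP final, 3 min reaction, NaOH stop, A405. IC50 derived from activity across inhibitor concentrations.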
# [11] = Inhibition of LAR-D1; set-up: species or system Homo sapiens; how it was run: as §4
# [12] = test system: Mus musculus; assay: Effect on body weight in HFD-fed C57BL/6J Jms Slc DIO mouse at 5 g/kg of diet after 28 days; format: functional; how it was run: as §3
# [13] = test system: Mus musculus; assay: Effect on adipose epididymal tissue weight in HFD-fed C57BL/6J Jms Slc DIO mouse at 5 g/kg of diet after 28 days; format: functional; how it was run: as §3
IC50 [1] [µM],Compound,further results
1280,O=C(O)c1cc(-c2ccccc2)ccc1O,–
–,O=C(O)c1cc(Cc2cc(C(=O)O)c(O)c(-c3ccccc3)c2)cc(-c2ccccc2)c1O,Activity [2]: 0.24 mEq/L; Activity [3]: 129 mg/dL; Activity [4]: 42 mg/dL; Activity [5]: 1.03 g; Activity [6]: 300 mg/dL
215,O=C(O)c1cc(F)cc(Cc2cc(F)cc(C(=O)O)c2O)c1O,–
19,O=C(O)c1cc(-c2ccccc2)cc(Cc2cc(-c3ccccc3)cc(C(=O)O)c2O)c1O,Activity [2]: 0.14 mEq/L; Activity [3]: 133 mg/dL; IC50 [7]: 156 µM; Ki [7]: 89 µM; Activity [8]: 0.26 g; Activity [4]: 48 mg/dL; IC50 [9]: 37 µM; Ki [9]: 9.7 µM; Activity [5]: 1.07 g; Ki [1]: 6.5 µM; Activity [6]: 280 mg/dL; IC50 [10]: 86 µM; IC50 [11]: > 2000 µM; Activity [12]: 28.9 g; Activity [13]: 0.83 g
67,O=C(O)c1cc(-c2ccco2)cc(Cc2cc(-c3ccco3)cc(C(=O)O)c2O)c1O,–
27,O=C(O)c1cc(-c2cccs2)cc(Cc2cc(-c3cccs3)cc(C(=O)O)c2O)c1O,–
380,O=Cc1cc(C(=O)O)c(O)c(C2CCCO2)c1 (stereo not drawn),–
> 1000,O=C(O)c1cc(F)ccc1O,–
> 1000,O=Cc1ccc(O)c(C(=O)O)c1,–
> 1000,O=C(O)Cc1cc(O)c(CC(=O)O)cc1O,–
> 1000,O=C(O)c1cc2ccccc2cc1O,–
859,O=C(O)c1cccc(-c2ccccc2)c1O,–
1180,O=C(O)c1cc(Cc2ccccc2)ccc1O,–
403,O=C(O)c1cccc(Cc2ccccc2)c1O,–
153,O=C(O)c1cc(Cc2ccccc2)cc(Br)c1O,–
57,O=C(O)c1cc(-c2ccccc2)cc(Cc2ccccc2)c1O,–
91,O=C(O)c1cc(Cc2ccccc2)cc(Cc2ccccc2)c1O,–
149,O=C(O)c1cc(Br)cc(Cc2cc(Br)cc(C(=O)O)c2O)c1O,–
351,O=C(O)c1cc(-c2ccccc2)cc(Br)c1O,–
> 1000,O=C(O)c1cccc(Br)c1O,–
148,O=C(O)c1cc(Br)cc(Cc2ccccc2)c1O,–
65,O=C(O)c1cc(Cc2ccccc2)cc(-c2ccccc2)c1O,IC50 [7]: 540 µM; IC50 [9]: 129 µM; IC50 [10]: 271 µM; IC50 [11]: > 2000 µM
84,O=C(O)c1cc(-c2ccccc2)cc(-c2ccccc2)c1O,–
850,O=C(O)c1ccc2ccccc2c1O [CARBOXYNAPHTHOL],–
> 1000,O=C(O)c1cc(S(=O)(=O)O)ccc1O [SULFOSALICYLIC],–

# From ChEMBL document CHEMBL1143766, “Mono- and disalicylic acid derivatives: PTP1B inhibitors as potential anti-obesity drugs” (Bioorg Med Chem, 2007)
